In ChEMBL document CHEMBL1156178, “Discovery of novel 6,6-heterocycles as transient receptor potential vanilloid (TRPV1) antagonists” (J Med Chem, 2010):
In brackets after ≈: the same amount, converted by molar mass.

Key:
[1] = molecular target: Transient receptor potential cation channel subfamily V member 1 (Homo sapiens, UniProt Q8NER1); test: Antagonist activity at human recombinant TRPV1 expressed in HEK293 cells assessed as inhibition of capsaicin-induced calcium mobilization by FLIPR assay
Sequence of Transient receptor potential cation channel subfamily V member 1 (Homo sapiens, UniProt Q8NER1) (Q8NER1 whole entry): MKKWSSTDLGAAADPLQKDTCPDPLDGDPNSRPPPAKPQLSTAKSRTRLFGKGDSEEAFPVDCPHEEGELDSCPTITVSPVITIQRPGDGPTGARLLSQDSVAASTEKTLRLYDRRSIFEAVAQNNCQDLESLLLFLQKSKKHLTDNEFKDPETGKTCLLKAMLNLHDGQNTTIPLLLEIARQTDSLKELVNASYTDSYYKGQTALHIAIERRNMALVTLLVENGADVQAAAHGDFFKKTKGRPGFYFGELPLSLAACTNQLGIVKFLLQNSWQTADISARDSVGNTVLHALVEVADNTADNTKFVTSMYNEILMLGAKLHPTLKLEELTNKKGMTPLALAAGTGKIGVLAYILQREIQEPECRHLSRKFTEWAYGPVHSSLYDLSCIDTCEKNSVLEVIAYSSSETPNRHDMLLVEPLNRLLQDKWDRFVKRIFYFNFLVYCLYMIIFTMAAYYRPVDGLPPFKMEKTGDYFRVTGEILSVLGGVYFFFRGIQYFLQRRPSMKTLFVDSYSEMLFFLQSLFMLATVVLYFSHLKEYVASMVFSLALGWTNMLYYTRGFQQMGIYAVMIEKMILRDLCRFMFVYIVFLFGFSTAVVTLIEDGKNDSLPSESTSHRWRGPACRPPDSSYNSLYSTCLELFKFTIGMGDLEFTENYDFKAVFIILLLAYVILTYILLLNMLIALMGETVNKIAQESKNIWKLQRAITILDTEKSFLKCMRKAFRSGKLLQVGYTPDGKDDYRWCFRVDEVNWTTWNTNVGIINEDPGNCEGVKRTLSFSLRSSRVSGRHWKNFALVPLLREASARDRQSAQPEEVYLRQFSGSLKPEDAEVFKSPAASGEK

[2] = Solubility in 0.1 N HCL after 4 hrs by HPLC/MS analysis; assay type: physicochemical
[3] = molecular target: Transient receptor potential cation channel subfamily V member 1 (Rattus norvegicus, UniProt O35433); test: Inhibition of rat TRPV1
Sequence of Transient receptor potential cation channel subfamily V member 1 (Rattus norvegicus, UniProt O35433) (O35433 whole entry): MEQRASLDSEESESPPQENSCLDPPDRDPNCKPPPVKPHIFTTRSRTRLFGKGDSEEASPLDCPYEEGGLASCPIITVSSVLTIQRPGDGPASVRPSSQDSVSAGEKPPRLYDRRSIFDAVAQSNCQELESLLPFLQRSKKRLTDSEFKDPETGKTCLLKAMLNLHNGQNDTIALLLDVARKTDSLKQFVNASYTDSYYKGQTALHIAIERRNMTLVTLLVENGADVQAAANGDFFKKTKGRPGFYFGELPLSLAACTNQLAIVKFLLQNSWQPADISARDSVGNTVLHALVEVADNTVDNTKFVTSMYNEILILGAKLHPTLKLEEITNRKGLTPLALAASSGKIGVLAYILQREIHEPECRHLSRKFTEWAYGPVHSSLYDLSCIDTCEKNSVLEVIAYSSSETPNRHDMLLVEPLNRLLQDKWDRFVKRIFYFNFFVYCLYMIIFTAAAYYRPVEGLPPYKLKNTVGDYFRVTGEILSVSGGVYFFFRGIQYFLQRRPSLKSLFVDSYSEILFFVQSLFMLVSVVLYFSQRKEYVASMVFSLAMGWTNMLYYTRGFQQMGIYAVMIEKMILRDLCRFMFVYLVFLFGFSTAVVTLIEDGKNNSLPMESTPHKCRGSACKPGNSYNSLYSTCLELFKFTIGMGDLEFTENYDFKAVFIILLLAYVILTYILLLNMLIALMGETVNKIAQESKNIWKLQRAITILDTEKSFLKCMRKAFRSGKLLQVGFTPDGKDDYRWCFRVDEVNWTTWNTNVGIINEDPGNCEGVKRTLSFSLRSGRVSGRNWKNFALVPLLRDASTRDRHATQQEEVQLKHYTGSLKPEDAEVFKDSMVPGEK

MDR1 = test: Apparent permeability across pig LLC-PK1 cells expressing MDR1; assay type: ADME, cell-based, Sus scrofa
Rattus norvegicus = species on record: Rattus norvegicus; test: Analgesic activity against carrageenan-induced thermal hyperalgesia in rat; assay type: functional; details: read-out: MED
[4] = Metabolic stability in rat liver microsomes assessed as compound remaining at 1 uM after 10 mins by LCMS analysis; assay type: ADME, Microsome; details: read-out: Activity
Procedure, shortened: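 Compound (1 μM) incubated at 37 °C with 0.5 mg/mL male pooled rat liver microsomes; NADPH added to start the reaction. Aliquots were taken at 0 and 10 min and quenched into ice-cold acetonitrile with internal standard, then centrifuged. Parent was monitored as the M+1 ion by ESI-LCMS in selected-ion mode. Percent remaining was taken as the 10 min/0 min signal ratio, corrected by internal-standard recovery.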

[5] = Half life in rat at 2.7 mg/kg, iv and 2 mg/kg, po; assay type: ADME, organism-based; details: in vivo

IC50 [1] | solubility at 4 h [2] | Compound | further results
0.83 nM | 9 µg/mL (≈ 20.7 µM) | FC(F)(F)c1ccc(Nc2ncnc3nc(-c4ncccc4C(F)(F)F)ccc23)cc1 | –
6.1 nM | 24 µg/mL (≈ 55.3 µM) | FC(F)(F)c1ccc(Nc2ccnc3nc(-c4ncccc4C(F)(F)F)ccc23)cc1 | –
– | – | O=C(Nc1ccccc1Br)N[C@@H]1CCN(c2ccc(C(F)(F)F)cn2)C1 [SB-705498] | IC50 [3]: 32 nM
665 nM | 4 µg/mL (≈ 9.17 µM) | FC(F)(F)c1ccc(Nc2ncnc3nc(-c4ncccc4C(F)(F)F)ncc23)cc1 | –
0.21 nM | 1 µg/mL (≈ 2.29 µM) | FC(F)(F)c1ccc(Nc2ncnc3nc(-c4ncccc4C(F)(F)F)cnc23)cc1 | –
29 nM | – | FC(F)(F)c1ccc(Nc2cnnc3cc(-c4ncccc4C(F)(F)F)ccc23)nc1 | –
– | 16 µg/mL (≈ 36.8 µM) | FC(F)(F)c1ccc(Nc2ncnc3cc(-c4ncccc4C(F)(F)F)ccc23)cc1 [NGD-8243] | Papp (MDR1): 11 ×10⁻⁶ cm/s; minimal effective dose (Rattus norvegicus): 0.1 mg/kg; remaining at 10 min, 1 µM [4]: 93%; half-life [5]: 8 h
0.63 nM | 6 µg/mL (≈ 13.8 µM) | FC(F)(F)c1ccc(Nc2ncnc3cc(-c4ncccc4C(F)(F)F)cnc23)cc1 | –
